Measured values from ChEMBL document CHEMBL1140877, “Synthesis and evaluation of Hsp90 inhibitors that contain the 1,4-naphthoquinone scaffold” (Bioorg Med Chem, 2009).

Experiments:
Heat shock protein HSP90 [1] = target: T1, Heat shock protein HSP90 (Homo sapiens, UniProt P07900+P08238); assay: Inhibition of Hsp90 in human SKBR3 cells assessed as down-regulation of Her2 protein by ELISA; format: cell-based; details: sk-br-3
Outline: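 SKBr3 cells seeded 3000/well, attached overnight, dosed at varying concentrations for 24 hr. Cells washed with ice-cold PBS/1% Tween, fixed and permeabilised in -20 °C methanol (4 °C, 10 min), blocked in 5% BSA/PBST 1 hr, probed with rabbit anti-Her2 (1:500, 4 °C overnight), then HRP anti-rabbit IgG (1:1000, 2 hr rt); chemiluminescence read. Mean ± SEM, three experiments in triplicate.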

SK-BR-3 = assay: Antiproliferative activity against ERalpha negative/Her2 over expressing human SKBR3 cells after 72 hrs by MTS/PMS assay; format: functional, cell-based; details: SK-BR-3, 72 h
Outline: (§1)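 MCF-7 and SKBr3 cells grown in 1:1 DMEM:Ham's F-12 with non-essential amino acids, 2 mM L-glutamine, penicillin/streptomycin, 10% FBS. Seeded 2000 cells/well, attached overnight, then exposed to varying concentrations in DMSO (1% final) for 72 hr at 37 °C, 5% CO2. Viable cells read by MTS/PMS; 1% DMSO wells set as 100% proliferation. Mean ± SEM, three experiments in triplicate.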

MCF7 = assay: Antiproliferative activity against ERalpha positive human MCF7 cells after 72 hrs by MTS/PMS assay; format: functional, cell-based; details: MCF7, 72 h; outline: as §1
[2] = Inhibition of Hsp90-dependent renaturation of firefly luciferase in rabbit reticulocyte lysate at 25 ug/mL; parameters: species or system Oryctolagus cuniculus
Heat shock protein HSP90 [3] = target: T1, Heat shock protein HSP90; assay: Inhibition of Hsp90 in human MCF7 cells assessed as degradation of Akt protein by Western blot analysis; format: cell-based
Outline: (§2)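 MCF-7 cells seeded at 1×10^6 per dish, attached overnight, treated at varying concentrations for 24 h (37 °C, 5% CO2), then harvested and immunoblotted for client proteins (Her2, Raf-1, Akt) with actin as non-client reference; GA (500 nM) and DMSO as controls.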

Heat shock protein HSP90 [4] = target: T1, Heat shock protein HSP90; assay: Inhibition of Hsp90 in human MCF7 cells assessed as degradation of Her2 protein by Western blot analysis; format: cell-based; outline: as §2
Heat shock protein HSP90 [5] = target: T1, Heat shock protein HSP90; assay: Inhibition of Hsp90 in human MCF7 cells assessed as degradation of Raf1 protein by Western blot analysis; format: cell-based; outline: as §2

## COc1ccc(C2=C(NC(=O)c3ccccc3)C(=O)c3ccccc3C2=O)cc1
Heat shock protein HSP90 [1]
  IC50: 2.8 µM
SK-BR-3
  IC50: 4 µM
MCF7
  IC50: 1.4 µM

## COc1cccc(-c2cc(C(=O)NC3=C(Cl)C(=O)c4ccccc4C3=O)ccc2OC)c1
[2]
  IC50: 1.6 µM
Heat shock protein HSP90 [1]
  IC50: 1.7 µM
Heat shock protein HSP90 [3]
  Activity: Dose-dependent effect
MCF7
  IC50: 3 µM
Heat shock protein HSP90 [4]
  Activity: Dose-dependent effect
Heat shock protein HSP90 [5]
  Activity: Dose-dependent effect

## O=C(NC1=C(c2ccccc2Cl)C(=O)c2ccccc2C1=O)c1ccccc1
Heat shock protein HSP90 [1]
  IC50: 1.8 µM
SK-BR-3
  IC50: 4 µM

## COc1ccc(C2=C(NC(=O)c3cccc(OC)c3)C(=O)c3ccccc3C2=O)cc1
Heat shock protein HSP90 [1]
  IC50: 44.2 µM
SK-BR-3
  IC50: 6.4 µM
MCF7
  IC50: 1.8 µM

## CC(=O)NC1=C(c2ccccc2Cl)C(=O)c2ccccc2C1=O
Heat shock protein HSP90 [1]
  IC50: 2.3 µM
SK-BR-3
  IC50: 3.6 µM
MCF7
  IC50: 3 µM

## COc1ccc(C2=C(NC(C)=O)C(=O)c3ccccc3C2=O)cc1
Heat shock protein HSP90 [1]
  IC50: 2.2 µM
SK-BR-3
  IC50: 2.7 µM

## COc1ccc(C2=C(NC(=O)c3cccc(Cl)c3)C(=O)c3ccccc3C2=O)cc1
Heat shock protein HSP90 [1]
  IC50: 12.9 µM
SK-BR-3
  IC50: 9.5 µM
MCF7
  IC50: 3.4 µM

## O=C(NC1=C(c2ccccc2)C(=O)c2ccccc2C1=O)c1ccccc1
Heat shock protein HSP90 [1]
  IC50: 3.8 µM
SK-BR-3
  IC50: 6.8 µM
MCF7
  IC50: 2.1 µM

## COc1cccc(C2=C(NC(=O)c3ccccc3)C(=O)c3ccccc3C2=O)c1
Heat shock protein HSP90 [1]
  IC50: 2.7 µM
MCF7
  IC50: 1.4 µM

## CC(=O)C1=C(c2ccccc2)C(=O)c2ccccc2C1=O
[2]
  IC50: 0.25 µM
Heat shock protein HSP90 [1]
  IC50: 3.3 µM
SK-BR-3
  IC50: 0.82 µM
MCF7
  IC50: 0.21 µM

## COc1ccc(C2=C(NC(=O)c3ccccc3Cl)C(=O)c3ccccc3C2=O)cc1
Heat shock protein HSP90 [1]
  IC50: 2 µM
SK-BR-3
  IC50: 5.5 µM
Heat shock protein HSP90 [3]
  Activity: Dose-dependent effect
MCF7
  IC50: 2.2 µM
Heat shock protein HSP90 [4]
  Activity: Dose-dependent effect
Heat shock protein HSP90 [5]
  Activity: Dose-dependent effect

## O=C(NC1=C(c2ccc3oc4ccccc4c3c2)C(=O)c2ccccc2C1=O)c1ccccc1
Heat shock protein HSP90 [1]
  IC50: > 100 µM
SK-BR-3
  IC50: > 100 µM
MCF7
  IC50: 6 µM

## CC(=O)NC1=C(c2ccccc2)C(=O)c2ccccc2C1=O
Heat shock protein HSP90 [1]
  IC50: 3.2 µM
SK-BR-3
  IC50: 1.5 µM
MCF7
  IC50: 1.6 µM

## O=C(NC1=C(c2ccc(Oc3ccccc3)cc2)C(=O)c2ccccc2C1=O)c1ccccc1
Heat shock protein HSP90 [1]
  IC50: > 100 µM
SK-BR-3
  IC50: > 100 µM
MCF7
  IC50: 23 µM

## CC(=O)NC1=C(c2ccc(Oc3ccccc3)cc2)C(=O)c2ccccc2C1=O
Heat shock protein HSP90 [1]
  IC50: 24.6 µM
SK-BR-3
  IC50: 12.1 µM
MCF7
  IC50: 2.5 µM

## COc1ccc(C2=C(NC(=O)c3ccc4ccccc4c3)C(=O)c3ccccc3C2=O)cc1
Heat shock protein HSP90 [1]
  IC50: > 100 µM
SK-BR-3
  IC50: > 100 µM
MCF7
  IC50: 6.8 µM

## COc1cccc(C2=C(NC(C)=O)C(=O)c3ccccc3C2=O)c1
Heat shock protein HSP90 [1]
  IC50: 4.8 µM
SK-BR-3
  IC50: 3.9 µM
MCF7
  IC50: 2.7 µM

## CC(=O)NC1=C(c2ccc3oc4ccccc4c3c2)C(=O)c2ccccc2C1=O
Heat shock protein HSP90 [1]
  IC50: 13.3 µM
SK-BR-3
  IC50: 6.8 µM
MCF7
  IC50: 2.4 µM

## O=C1c2ccccc2C(=O)c2c1nc1ccccn21
[2]
  IC50: 0.02 µM
Heat shock protein HSP90 [1]
  IC50: 1.2 µM
SK-BR-3
  IC50: 0.87 µM
MCF7
  IC50: 0.83 µM

## O=C(NC1=C(Cl)C(=O)c2ccccc2C1=O)c1ccccc1
Heat shock protein HSP90 [1]
  IC50: 30.1 µM
SK-BR-3
  IC50: 2.1 µM
MCF7
  IC50: 1.8 µM

## O=C(NC1=C(c2cccc(Cl)c2)C(=O)c2ccccc2C1=O)c1ccccc1
Heat shock protein HSP90 [1]
  IC50: 6.3 µM
SK-BR-3
  IC50: 12.7 µM
MCF7
  IC50: 4.8 µM

## COc1ccc(C2=C(NC(=O)c3ccc(OC)c(-c4cccc(OC)c4)c3)C(=O)c3ccccc3C2=O)cc1
[2]
  IC50: 86 µM
Heat shock protein HSP90 [1]
  IC50: > 100 µM
SK-BR-3
  IC50: > 100 µM
MCF7
  IC50: > 100 µM

## COc1ccc(C2=C(NC(=O)c3ccccc3OC)C(=O)c3ccccc3C2=O)cc1
Heat shock protein HSP90 [1]
  IC50: 5.8 µM
SK-BR-3
  IC50: 7.9 µM
MCF7
  IC50: 2.1 µM

## COc1ccc(C2=C(NC(=O)c3ccc(Cl)cc3)C(=O)c3ccccc3C2=O)cc1
Heat shock protein HSP90 [1]
  IC50: 3 µM
MCF7
  IC50: 3.3 µM

## COc1ccc(C2=C(NC(=O)C3CCCCC3)C(=O)c3ccccc3C2=O)cc1
[2]
  IC50: 1.4 µM
Heat shock protein HSP90 [1]
  IC50: 2.5 µM
SK-BR-3
  IC50: 4.8 µM
MCF7
  IC50: 1.9 µM

## COc1ccccc1C1=C(NC(C)=O)C(=O)c2ccccc2C1=O
[2]
  IC50: 1.6 µM
Heat shock protein HSP90 [1]
  IC50: 2.5 µM
SK-BR-3
  IC50: 1.7 µM
MCF7
  IC50: 2.2 µM

## O=C(NC1=C(c2ccc(Cl)cc2)C(=O)c2ccccc2C1=O)c1ccccc1
[2]
  IC50: 1.4 µM
Heat shock protein HSP90 [1]
  IC50: 1.8 µM
SK-BR-3
  IC50: 8.5 µM
MCF7
  IC50: 2.6 µM

## CC(=O)NC1=C(N2CCOCC2)C(=O)c2nonc2C1=O
[2]
  IC50: 0.38 µM
Heat shock protein HSP90 [1]
  IC50: 1.2 µM
SK-BR-3
  IC50: 2.9 µM
MCF7
  IC50: 19 µM

## CC(=O)NC1=C(Cl)C(=O)c2ccccc2C1=O
[2]
  IC50: 5 µM
Heat shock protein HSP90 [1]
  IC50: 6.6 µM
SK-BR-3
  IC50: 0.6 µM
MCF7
  IC50: 1.7 µM

## CC(=O)NC1=C(c2ccc(Cl)cc2)C(=O)c2ccccc2C1=O
[2]
  IC50: 0.2 µM
Heat shock protein HSP90 [1]
  IC50: 5.3 µM
SK-BR-3
  IC50: 1.8 µM
Heat shock protein HSP90 [3]
  Activity: Dose-dependent effect
MCF7
  IC50: 1.4 µM
Heat shock protein HSP90 [4]
  Activity: Dose-dependent effect
Heat shock protein HSP90 [5]
  Activity: Dose-dependent effect

## COc1ccccc1C1=C(NC(=O)c2ccccc2)C(=O)c2ccccc2C1=O
[2]
  IC50: 39 µM
Heat shock protein HSP90 [1]
  IC50: 3 µM
SK-BR-3
  IC50: 1.9 µM
MCF7
  IC50: 2.2 µM

## CC(=O)NC1=C(c2cccc(Cl)c2)C(=O)c2ccccc2C1=O
Heat shock protein HSP90 [1]
  IC50: 2 µM
SK-BR-3
  IC50: 2.5 µM
MCF7
  IC50: 1.3 µM

## COc1ccc(C(=O)NC2=C(c3ccc(OC)cc3)C(=O)c3ccccc3C2=O)cc1
[2]
  IC50: 24 µM
Heat shock protein HSP90 [1]
  IC50: 2.4 µM
SK-BR-3
  IC50: 6.4 µM
MCF7
  IC50: 1.5 µM

## COc1ccc(C2=C(NC(=O)c3cccc4ccccc34)C(=O)c3ccccc3C2=O)cc1
Heat shock protein HSP90 [1]
  IC50: 9.9 µM
SK-BR-3
  IC50: 5.8 µM
MCF7
  IC50: 2.2 µM
